According to ChEMBL document CHEMBL4513216, “Probing the Open Global Health Chemical Diversity Library for Multistage-Active Starting Points for Next-Generation Antimalarials” (ACS Infect Dis, 2020):

Assay: Toxicity liver stage against HepG2, at 10uM
Format: cell-based
Design: test concentration 10 uM, cell line HepG2-A16-CD81EGFP
Conditions: human, HepG2-A16-CD81EGFP cells; read-out: INHIBITION
How it was run: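 Uninfected HepG2-A16-CD81EGFP cells, 3 × 10^3 per well, 1536-well, plated on prespotted compound at 10 μM final, parasite-free screening media added to match infected plates; puromycin 10 μM positive, DMSO 0.5% negative; run in parallel with 48 h PbLuc assay at 37 °C, 5% CO2; viability by CellTiter-Glo luminescence, normalized to controls.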

| Structure (SMILES) | cytotoxicity at 10 µM [%] |
| --- | --- |
| Cc1cccc(CN2CCC3(CC2)COC(COCC2CC2)C3)n1 (configuration not stated) | -108 |
| Nc1cccc(-c2cccc3ccnn23)n1 | -5.74 |
| N#Cc1ccc(CN2C[C@@H]3OCC(=O)N(CC(N)=O)[C@@H]3C2)cc1 | -1.51 |
| COc1c(C)cnc(CN2CCOC(Cn3cc(C)cn3)C2)c1C (configuration not stated) | -14.7 |
| Cc1cc(=O)n(C)cc1NC(=O)NCc1cccc(F)c1 | -5.3 |
| Cn1ccnc1CN1CCC2(CC1)Cc1ccccc1CNC2=O | -1.6 |
| N#Cc1cnc(NCCCN2C(=O)COc3ccccc32)c(Cl)c1 | -3.64 |
| Cn1nccc1C(=O)N1Cc2cc(Cl)ccc2OC2(CCOCC2)C1 | 19.7 |
| O=C1CCN(CCS(=O)(=O)c2ccc(Cl)cc2)CCN1 | -8.48 |
| Cn1c(=O)oc2cc(Nc3ncc(C#N)cc3Cl)ccc21 | 4.93 |
| CCOC1CCCN(C(=O)NCCc2ccn(-c3ccccc3)n2)C1 (configuration not stated) | 3.13 |
| O=C(NC1CCS(=O)(=O)C1)N1CCN(c2cnccn2)CC1 (configuration not stated) | -0.685 |
| CCC(=O)NC1CCCN(Cc2ccc(NC(C)=O)cc2)C1 (configuration not stated) | -47.9 |
| CC(C)CC(O)C1CCN(C(=O)c2ccc(C(F)(F)F)nc2O)CC1 (configuration not stated) | 2.5 |
| Cc1nc(CN2CCOC(Cn3cncn3)C2)nc2ccccc12 (configuration not stated) | -0.241 |
| COc1cc(NC(=O)c2cc(C)sc2C)c(C(=O)N(C)C)cc1OC | -10.6 |
| COc1cc(NC(=O)c2ccc(C)cc2C)c(C(=O)N(C)C)cc1OC | -0.414 |
| Cc1ccc(-n2ncc(C(=O)NC3CCCCC3)c2N)cc1 | -50.6 |
| Cc1cc(C)cc(CN2C[C@@H]3OCCN(S(=O)(=O)N(C)C)[C@@H]3C2)c1 | 8.28 |
| CC(NCC1CCN(CCO)CC1)c1ccc(OC(F)(F)F)cc1 (configuration not stated) | -15.1 |
| CCOc1ccc(-c2c(-c3ccccc3)ncn2C2CCNC2)cn1 (configuration not stated) | -51.9 |

| Structure (SMILES) | cytotoxicity at 10 µM [%] |
| --- | --- |
| Cc1ccc(O)c(C(=O)N2CCC(CNC(=O)OC(C)(C)C)C2)c1 (configuration not stated) | 16.4 |
| CCCN1CC2(CCN(C)CC2)CC1C(=O)NCCn1cccn1 (configuration not stated) | -5.46 |
| COCCN1CC(c2nc(CC3CCN(C)CC3)no2)CCC1=O (configuration not stated) | 2.06 |
| O=C(COCC1CC1)Nc1ncn(CC(=O)N2CCCCCC2)n1 | -11.9 |
| COc1ccc(Cl)cc1CC(=O)NS(=O)(=O)c1ccc(C(N)=O)cc1 | -2.64 |
| CC(C)C(=O)Nc1cc(C(=O)NC2CC(C)(C)NC(C)(C)C2)nn1C | -7.04 |
| Cn1cc(CN2CC[C@H](O)[C@@H]2Cc2ccncc2)cn1 | 3.6 |
| COc1ccc(CNCc2c(C(C)C)nn(C)c2N(C)C)cn1 | -3.92 |
| CN1CCC2(CCCN(C(=O)c3cncn3C)C2)CC1 | -0.757 |
| CCc1nc2n(n1)CC(NCc1cnn(Cc3ccccc3)c1)CC2 (configuration not stated) | -10.4 |
| CCC(C)CN(C)C(=O)NCc1ccccc1-n1cccn1 (configuration not stated) | 8.75 |
| CS(=O)(=O)CCN1CCC2(CCCN(C3CCOCC3)C2=O)C1 (configuration not stated) | -5.65 |
| Cc1c(I)cccc1C(=O)NCC1(CO)CC1 | -4.11 |
| c1cc(CN2CCC(c3nnc4n3CCCCC4)CC2)c2nonc2c1 | -1.08 |
| N#Cc1ccc(Oc2cc(F)c(CN3CCCC3)c(F)c2)nc1 | -8.74 |
| Cc1cnn(CCC(=O)N2CCOC(c3nc(C(C)(C)C)n[nH]3)C2)c1 (configuration not stated) | 5.17 |
| O=C(NCCN1CCC(c2cccs2)CC1)c1ccccc1C(F)(F)F | -20.2 |
| CC(C)Cn1ccnc1CNC(=O)NC(C)c1nccs1 (configuration not stated) | -14.3 |
| Cc1cc(C2CCC2)nc(N2CCC3(CCCNC3=O)C2)n1 (configuration not stated) | -3.83 |
| O=C(CSc1ccc2c(c1)OCCO2)NS(=O)(=O)c1cc(F)ccc1F | -3.47 |
| c1csc(N2CCN(c3ncnc4sccc34)CC2)n1 | 34.6 |

| Structure (SMILES) | cytotoxicity at 10 µM [%] |
| --- | --- |
| CCN(Cc1cnn(C)c1)C[C@H]1CC[C@@H](Cc2ccc(OC)nc2)O1 | 1.94 |
| Cn1ncc2c(=O)[nH]c(CN(Cc3ccco3)C3CC3)nc21 | -9.8 |
| CC(C)N(C(=O)CCc1ccco1)C1CCOCC1 | -5.63 |
| Cc1nc(Nc2cnccn2)cc(C2CCN(CCO)C2)n1 (configuration not stated) | 0.636 |
| Cc1cc(C)n(C2CCCN(C(=O)C3=NN(C)C(=O)CC3)C2)n1 (configuration not stated) | -9.21 |
| CSc1cc2c(cc1NC(=O)NCc1ccco1)OCCO2 | -5.08 |
| CC(C)OC(=O)N1CCCCC1CCn1cccn1 (configuration not stated) | -1.17 |
| Cc1ccc(S(=O)(=O)N2C[C@H]3C[C@H](NC(=O)c4cc[nH]n4)[C@H]3C2)cc1 | 81.4 |
| CN(C)CCN1CCC2(CCN(C(=O)c3ccc(F)cc3)CC2)C1=O | -0.00146 |
| CCCC(=O)N(C)c1cccc2ncccc12 | 3.94 |
| CC1(C)C[C@H](CCNC(=O)c2ccncc2)c2ccccc2O1 | -5.55 |
| COc1ccccc1Oc1ncccc1CNC(=O)C(C)N1CCCC1 (configuration not stated) | -5.39 |
| COCc1cccc(S(=O)(=O)NCc2cnn(C)c2C)c1 | -4.02 |
| Cc1noc2ncc(C(=O)NCC3CCS(=O)(=O)C3)cc12 (configuration not stated) | -18.9 |
| Cc1cc(C2CCCN(Cc3noc(Cc4ccccc4)n3)C2)n[nH]1 (configuration not stated) | 3.65 |
| Cc1nn(C)cc1CN(C)C(=O)c1ccccn1 | 4.12 |
| O=C(Nc1cc(F)ccc1OCC1CCCO1)c1ccccn1 (configuration not stated) | 2.57 |
| O=C1CCN(C(=O)C2(c3ccc(F)cc3)CCCC2)CCN1 | -8.27 |
| CCc1n[nH]c(C2CN(C(=O)CCn3ccccc3=O)CCO2)n1 (configuration not stated) | 0.00528 |
| Cc1cc(NC(=O)c2ccc(Br)cc2F)n(C)n1 | 3.42 |
| CC(C)NC(=O)N1CCN(Cc2ccccn2)CC2(CC(=O)N(C)C2)C1 (configuration not stated) | 2.79 |

| Structure (SMILES) | cytotoxicity at 10 µM [%] |
| --- | --- |
| CC(NC(=O)CCn1cccn1)c1cn(-c2ccccc2)nn1 (configuration not stated) | 0.554 |
| Cc1nnc(CN(C)CC2CCCCC2)o1 | 15.6 |
| Cc1nccc(C2CCCCN2Cc2ccc(F)cc2)n1 (configuration not stated) | -6.06 |
| CC(C)C(=O)N1CCC2(CC1)NC(=O)c1ccccc12 | -0.787 |
| O=C(c1cc(Cl)cc2cccnc12)N1CCN(CCO)CC1 | -2.07 |
| Cc1nnc(N2CCN(C(=O)NC3CC3)CC2)c(C(N)=O)c1C | 4.34 |
| CCc1nc(NS(=O)(=O)c2ccc(C)cc2Cl)no1 | -1.51 |
| Cc1nc(C)c2c(n1)CCN(Cc1ccsc1)CC2 | -126 |
| CN(C)CCCn1ccnc1C1CCCN(c2cc(N)ncn2)C1 (configuration not stated) | -2.1 |
| O=C(c1ccccn1)N1CCC(Oc2ncccc2Cl)CC1 | 3.07 |
| COc1ccc(N2CCN(C(=O)c3cc(=O)c(OC)c[nH]3)CC2)cc1 | -0.244 |
| N#CC1(NC(=O)COC(=O)Cc2cc(Cl)c3c(c2)OCCO3)CCCC1 | 0.935 |
| CC(C)NC(=O)N1CCN(C(=O)C2CCOCC2)CC2(CNC(=O)C2)C1 (configuration not stated) | 0.748 |
| Fc1cnc(N2CCCC3(CN(Cc4cccs4)CCO3)C2)nc1 (configuration not stated) | 7.37 |
| CCCc1n[nH]c(=O)n1Cc1ccc(OC)cc1 | -130 |
| Cc1ccc(CN2CC[C@@H]3[C@H]2CCC(=O)N3Cc2ccncc2)s1 | -65.6 |
| CCc1n[nH]c(=O)c(C(=O)N2CCSC(C)(C)C2)c1CC | 18.6 |
| CC(C)c1nc(CN2CCN(C(=O)Cc3ccccc3Cl)CC2)no1 | -1.96 |
| CN(C(=O)CN(Cc1cccc(O)c1)C1CCC(O)CC1)C1CC1 (configuration not stated) | -0.586 |
